Bioassay records from PubChem BioAssay.
Most compounds without a hit are left out; they make up all but 2% or so of the library.
zfTRPN1 agonist – zebrafish TRPN1 (NompC) channel agonism; AID 1424; activation, % at 3 µM; 0.18% of 220,000 active; HEK293 zebrafish TRPN1-YFP, Fluo-8 calcium fluorescence; 100% = response to 87 µM carbachol;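 active = activation above its plate's cutoff, the mean activation of test wells on that plate plus 3 SD, cut at about 19% in these data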
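Assay system: Zebrafish TRPN1-YFP in HEK293 cells | Incubation: Dye loading 1 h at 37 °C, then 30 min room temperature | Measured by: Kinetic Fluo-8 fluorescence, ex 470-495, em 515-575 nm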
TRPML3 agonist – human mucolipin-3 channel agonism; Q8TDD5; HEK293 TRPML3-YFP, Fluo-8 calcium fluorescence; 100% = the carbachol control signal; activation, % at 3 µM; 0.29% of 220,000 active; AID 1448;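 active = activation above its plate's cutoff, the mean activation of the plate's test wells plus 3 SD, cut at about 12% in these data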
Target sequence (Q8TDD5 whole entry, looked up): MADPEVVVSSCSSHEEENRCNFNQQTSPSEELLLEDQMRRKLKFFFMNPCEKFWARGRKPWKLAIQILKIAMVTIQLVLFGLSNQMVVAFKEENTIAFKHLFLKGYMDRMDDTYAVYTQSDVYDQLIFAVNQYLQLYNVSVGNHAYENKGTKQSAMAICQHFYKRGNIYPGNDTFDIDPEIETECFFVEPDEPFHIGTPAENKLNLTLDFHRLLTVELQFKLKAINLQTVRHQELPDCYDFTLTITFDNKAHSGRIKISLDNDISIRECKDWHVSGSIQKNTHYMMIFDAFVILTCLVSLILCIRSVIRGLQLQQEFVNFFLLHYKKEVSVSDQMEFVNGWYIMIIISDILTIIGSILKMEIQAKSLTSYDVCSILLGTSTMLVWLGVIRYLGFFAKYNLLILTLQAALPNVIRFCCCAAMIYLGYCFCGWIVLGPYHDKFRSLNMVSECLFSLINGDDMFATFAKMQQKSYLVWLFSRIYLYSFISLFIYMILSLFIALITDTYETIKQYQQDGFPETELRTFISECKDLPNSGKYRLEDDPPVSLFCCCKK
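Material: TRPML3-YFP stable HEK293 cells | Dosing: One concentration, 3 µM nominal, 0.3% DMSO | Timing: 125 s total fluorescence read per well | Technique: Fluo-8 calcium dye fluorescence, ex 470-495, em 515-575 nm | Measure: Percent activation from peak-to-basal fluorescence ratio, scaled between DMSO and carbachol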
CRFBP-R2 agonist – agonists of human CRF-binding protein/CRF-R2 receptor complex | HEK293 CRF-R2/CRF-BP, calcium dye fluorescence (FLIPR); percent of saturating CRF peptide response | activation, % at 13.2 µM | 0.46% of 350,000 active;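 active = activation of at least 50%, plus an integration ratio under a set limit after plate pattern correction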
GPR7 antagonist – human neuropeptides B/W receptor 1 antagonism; GPR7-expressing cells, fluorescence antagonist assay; inhibition, % at 4.4 µM; P48145; 1.1% of 290,000 active; in the data active = inhibition above about 16%, passing the limit was not always enough;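 also: cells stimulated with the agonist NPW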
CRFBP-R2 block – blocks CRF-induced signaling of the CRF-BP/CRF-R2 complex | HEK293 CRF-R2/CRF-BP, CRF-induced calcium fluorescence | inhibition, % at 11.8 µM | 0.59% of 350,000 active | AID 588475;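 active = inhibition of the ligand-induced calcium signal above about 50% at the single tested concentration, limit read from the data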
TRPN1 counter – zebrafish TRPN1 agonism as TRPML3 agonist counter-screen | activation, % at 3 µM | 10% of 310 active | AID 1525 | HEK293 zebrafish TRPN1-YFP, Fluo-8 calcium fluorescence; scaled: carbachol wells 100%, DMSO wells 0% | shares compounds with TRPML3 agonist;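 active = mean activation over replicates above a set limit taken from the earlier TRPN1 channel primary screen, cut at about 19% in these data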
TRPML3 ag conf – human TRPML3 agonism, confirmation; shares compounds with TRPML3 agonist; AID 1526; HEK293 TRPML3-YFP, Fluo-8 calcium fluorescence; 100% set by carbachol, 0% by DMSO; 80% of 310 active; activation, % at 3 µM;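 active = activation above a set limit derived from the earlier primary screen, cut at about 12% in these data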
Each line names hits and unclear results; the compound was inactive in the other large screens (follow-up assays come after a bar, where shown).

CC(=O)c1ccc(NC(=O)c2ccc3snnc3c2)cc1	none (no result: zfTRPN1 agonist, TRPML3 agonist)
O=C(C1=C(O)C(=O)N(c2nccs2)C1c1ccccc1)c1cc2ccccc2o1 (configuration not stated)	TRPML3 agonist 12, CRFBP-R2 agonist 168 | TRPN1 counter inactive | TRPML3 ag conf inactive
Cc1cccc(-c2noc(CN(C(C)C)S(=O)(=O)c3ccc(F)cc3)n2)c1	TRPML3 agonist 74.7 | TRPN1 counter inactive | TRPML3 ag conf 55.9
O=S(=O)(c1ccc(Cl)cc1Br)N1CCCCC1	TRPML3 agonist 15.2 | TRPN1 counter inactive | TRPML3 ag conf 27.5
CCCCCCc1cc2cc(C(=O)Nc3ccc(OC)cc3)c(=O)oc2cc1O	none
Oc1ccc(C2C=C(c3ccc(F)cc3)Nc3ncnn32)cc1 (configuration not stated)	none
CC(C)CC(NC(=O)C1CCC(C)CC1)C(=O)NCc1cccnc1 (configuration not stated)	none
CC(C)(C)C(=O)NNC(=O)C1CC1(c1ccccc1)c1ccccc1 (configuration not stated)	none (no result: zfTRPN1 agonist, TRPML3 agonist)
COc1ccc(-n2c(=S)[nH]c3cc(C(=O)Nc4ccccc4OC)ccc3c2=O)cc1	none (no result: CRFBP-R2 agonist, CRFBP-R2 block)
Fc1ccc(NC(=S)NC2CCN(Cc3ccccc3)CC2)cc1	none
CCN(C1CCCCC1)S(=O)(=O)c1ccc(OC)c(C)c1	TRPML3 agonist 26 | TRPN1 counter inactive | TRPML3 ag conf 87
CN(C)c1ncc(S(=O)(=O)c2ccccc2)c(-c2ccc(Cl)cc2Cl)n1	TRPML3 agonist 58 | TRPN1 counter inactive | TRPML3 ag conf 82
S=C1CCC(c2ccc(Cl)cc2)=NN1c1ccccc1	TRPML3 agonist 16 | TRPN1 counter inactive | TRPML3 ag conf inactive
CC(C)(C)c1ccc(C(=O)NC(=S)NNC(=O)c2cccs2)cc1	zfTRPN1 agonist 19, CRFBP-R2 agonist 290
Cc1ccc(S(=O)(=O)N2CCN(C)CC2)c(C)c1N(C)S(=O)(=O)c1ccc(Cl)cc1	TRPML3 agonist 77 | TRPN1 counter inactive | TRPML3 ag conf 58
Cc1cnc(C(=O)NC2CC(C)(C)Cc3c2cnn3-c2ccccc2)cn1 (configuration not stated)	none (no result: zfTRPN1 agonist, TRPML3 agonist)
CCOc1ccc(S(=O)(=O)N2CCN(C(=O)CCC(=O)N3CCOCC3)CC2)cc1	none (no result: zfTRPN1 agonist, TRPML3 agonist, GPR7 antagonist)
O=C(Nc1c(S(=O)(=O)c2ccc(Cl)cc2)csc1Br)c1ccccc1Cl	TRPML3 agonist 33.4 | TRPN1 counter inactive | TRPML3 ag conf 43.5
COc1cccc(CN(Cc2ccco2)C(c2ccc(F)cc2)c2nnnn2C(C)(C)C)c1 (configuration not stated)	TRPML3 agonist 25.5 | TRPN1 counter inactive | TRPML3 ag conf 26.1
CN(CC(=O)O/N=C(\N)c1cccc([N+](=O)[O-])c1)S(=O)(=O)c1ccccc1	TRPML3 agonist 95.5 | TRPN1 counter inactive | TRPML3 ag conf 36.4
CCN(CC)C(=S)SCC(=O)NC12CC3CC(CC(C3)C1)C2	TRPML3 agonist 12 | TRPN1 counter inactive | TRPML3 ag conf 28
CN(C)S(=O)(=O)c1ccc(C(=O)OCc2ccc([N+](=O)[O-])cc2)cc1	none
O=C(NC(=S)NNC(=O)c1cccs1)c1ccccc1	none (no result: zfTRPN1 agonist, TRPML3 agonist)
CCCN1Cc2cccc(C(=O)Nc3ccc(C)cc3)c2C1=O	none
COc1ccc(C(=O)NC(=S)NNC(=O)c2c(-c3ccccc3)noc2C)cc1OC	TRPML3 agonist 19.4 | TRPN1 counter inactive | TRPML3 ag conf 24.1
CCCCN(C(=O)c1nn(C)c(=O)c2ccccc12)c1c(N)n(CC(C)C)c(=O)[nH]c1=O	none (no result: zfTRPN1 agonist, TRPML3 agonist, GPR7 antagonist)
Cc1ccc(S(=O)(=O)N2C(=S)SCC2(C)C)cc1	TRPML3 agonist 28 (no result: CRFBP-R2 agonist, CRFBP-R2 block) | TRPN1 counter inactive | TRPML3 ag conf 47
Cc1sc(NC(=O)C2C3CCC(C3)C2C(=O)O)c(C(N)=O)c1-c1ccc(C(C)(C)C)cc1 (configuration not stated)	TRPML3 agonist 18 | TRPN1 counter inactive | TRPML3 ag conf inactive
O=C(Nc1c(Cl)ccc2nsnc12)c1ccc([N+](=O)[O-])o1	none (no result: zfTRPN1 agonist, TRPML3 agonist)
O=C(Cn1cnc2c(NCc3ccccc3)ncnc21)NCCc1cc2ccccc2[nH]1	none (no result: zfTRPN1 agonist, TRPML3 agonist, GPR7 antagonist)
O=C(O/N=C1\CCCCC1c1ccc([N+](=O)[O-])cc1[N+](=O)[O-])c1c(F)cccc1F (configuration not stated)	TRPML3 agonist 57 | TRPN1 counter inactive | TRPML3 ag conf inactive
O=C(N/N=C/c1c(O)ccc2ccccc12)c1ccc(Br)o1	CRFBP-R2 agonist 101 (no result: zfTRPN1 agonist, TRPML3 agonist)
C/C(=N\NC(=O)C(C)Oc1ccc([N+](=O)[O-])cc1)c1ccccn1 (configuration not stated)	CRFBP-R2 block 55.4
O=C(c1ccc2ccccc2c1O)N1CCCCC1	none (no result: zfTRPN1 agonist, TRPML3 agonist, GPR7 antagonist)
O=C(c1ccc(COc2ccccc2Br)o1)N1CCCCCC1	none
Nc1cc(C(=O)O)c(N)c2c1C(=O)c1ccccc1C2=O	none
CC1(C)CC(=O)C(C2C3=C(CC(C)(C)CC3=O)Oc3ccc4ccccc4c32)C(=O)C1 (configuration not stated)	CRFBP-R2 block 81
O=C(CN1CCN(C(=O)c2ccco2)CC1)Nc1c2c(nc3c1CCC3)CCCC2	CRFBP-R2 block 72
CCOc1ccc2c(c1)C(C)=CC(C)(C)N2S(=O)(=O)c1ccc(C)cc1	TRPML3 agonist 16 | TRPN1 counter inactive | TRPML3 ag conf 33
O=[N+]([O-])c1ccc(C2CCCC/C2=N/OCc2ccccc2F)c([N+](=O)[O-])c1 (configuration not stated)	none
Cc1cccc(C)c1-n1nnnc1S(=O)(=O)Cc1ccccc1Cl	TRPML3 agonist 26 | TRPN1 counter inactive | TRPML3 ag conf 14
CN1Cc2sc(NC(=S)NC(=O)c3ccccc3)c(C#N)c2CC1(C)C	CRFBP-R2 agonist 93
CC1CC(C)CN(C(=O)Cc2c(C(=O)O)[nH]c3ccc(Cl)cc23)C1 (configuration not stated)	none
CC12CCC(C(=O)N(CSC(=S)N/N=C\c3ccccc3O)C1=O)C2(C)C (configuration not stated)	TRPML3 agonist 67.3 | TRPN1 counter inactive | TRPML3 ag conf inactive
O=C1Nc2ccccc2C12NCCc1c2[nH]c2ccccc12 (configuration not stated)	none
Cc1cc(C(C)(C)C)oc1C(=O)N(CC(=O)NC1CCCC1)Cc1ccccc1Cl	TRPML3 agonist 33 | TRPN1 counter inactive | TRPML3 ag conf 34
